According to ChEMBL document CHEMBL1914364, “3-bromohomofascaplysin A, a fascaplysin analogue from a Fijian Didemnum sp. ascidian” (Bioorg Med Chem, 2011):

Legend:
Plasmodium falciparum [1] = test: Antimalarial activity against chloroquine- and mefloquine-resistant Plasmodium falciparum W2-Mef infected in human O-positive erythrocytes assessed as inhibition of schizonts growth after 48 hrs; assay type: functional, organism-based
Procedure, shortened: (§1)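 Asynchronous W2-Mef cultures kept at 5% hematocrit in RPMI-1640-based malaria medium. Drugs were diluted in ½ log10 steps from 10 μM to 0.33 nM and grown in triplicate for 48 hr. Cells were stained 40 min with Hoechst 33342, thiazole orange, DiIC1-5 and propidium iodide, then read by flow cytometry; DNA/RNA levels assign ring, trophozoite and schizont stages. IC50 is taken from mean parasite counts relative to drug-free control wells.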

Plasmodium falciparum [2] = test: Antimalarial activity against chloroquine- and mefloquine-resistant Plasmodium falciparum W2-Mef infected in human O-positive erythrocytes assessed as inhibition of trophozoites growth after 48 hrs; assay type: functional, organism-based; procedure, shortened: as §1
Plasmodium falciparum [3] = test: Antimalarial activity against chloroquine- and mefloquine-resistant Plasmodium falciparum W2-Mef infected in human O-positive erythrocytes assessed as inhibition of ring-stage parasite growth after 48 hrs; assay type: functional, organism-based; procedure, shortened: as §1
Plasmodium falciparum [4] = test: Antimalarial activity against chloroquine- and mefloquine-resistant Plasmodium falciparum W2-Mef infected in human O-positive erythrocytes after 48 hrs; assay type: functional, organism-based; procedure, shortened: as §1
Plasmodium falciparum [5] = test: Antimalarial activity against chloroquine- and pyrimethamine-resistant Plasmodium falciparum K1; assay type: functional, organism-based
[6] = Ratio of MIC for rat L6 cells to MIC for Plasmodium falciparum
L6 = test: Cytotoxicity against rat L6 cells; assay type: cell-based
Plasmodium falciparum [7] = test: Ratio of IC50 for chloroquine- and mefloquine-resistant Plasmodium falciparum W2-Mef trophozoites to IC50 for chloroquine- and mefloquine-resistant Plasmodium falciparum W2-Mef ring-stage parasite; assay type: functional
Plasmodium falciparum [8] = test: Ratio of IC50 for chloroquine- and mefloquine-resistant Plasmodium falciparum W2-Mef schizonts to IC50 for chloroquine- and mefloquine-resistant Plasmodium falciparum W2-Mef ring-stage parasite; assay type: functional

Structure (SMILES)	IC50 (Plasmodium falciparum [1]) [nM]	IC50 (Plasmodium falciparum [2]) [nM]	IC50 (Plasmodium falciparum [3]) [nM]	IC50 (Plasmodium falciparum [4]) [nM]	IC50 (Plasmodium falciparum [5]) [nM]	Ratio [6]	Activity (L6) [µg/mL]	Ratio IC50 (Plasmodium falciparum [7])	Ratio IC50 (Plasmodium falciparum [8])
CC(=O)C[C@]1(O)c2ccc(Br)cc2-[n+]2ccc3c([nH]c4ccccc43)c21	765	1190	574	805					
C[C@@H]1CC[C@H]2[C@@H](C)C(=O)O[C@@H]3O[C@@]4(C)CC[C@@H]1[C@]32OO4 [ARTEMISININ]	5.91	6.46	5.92	6.25					
O=C1c2ccccc2-[n+]2ccc3c([nH]c4ccccc43)c21.[Cl-] [FASCAPLYSIN CHLORIDE]	65.2	401	7.82	48.2	160	50	2.5		
CC(=O)C[C@]1(O)c2ccccc2-[n+]2ccc3c([nH]c4ccccc43)c21.[Cl-] [HOMOFASCAPLYSINE A]	94	252	0.55	105	38	50	1.1	450	170
